Measurements: ChEMBL document CHEMBL1649179, “Pharmacokinetics of LB80331 and LB80317 following oral administration of LB80380, a new antiviral agent for chronic hepatitis B (CHB), in healthy adult subjects, CHB patients, and mice” (Antimicrob Agents Chemother, 2009)

Tests used:
Liver [1] = assay: AUC (0 to 36 hrs) in CD-1 mouse liver assessed as (1-((2-amino-9H-purin-9-yl)methyl)cyclopropoxy)me at 30 mg/kg, po administered as single dose by LC-MS analysis; format: ADME, organism-based; parameters: time < 36 hr, dose 30 mg/kg, route oral; conditions: in vivo
Outline: (§1)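 Male CD-1 mice given a single oral dose in 100% PEG 400. Samples extracted with perchloric acid and neutralized with ammonium bicarbonate. One aliquot assayed for the free analyte; the other treated with calf intestinal phosphatase to give the total including di-/triphosphates. Analysis by LC-MS/MS.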

Homo sapiens [2] = assay: AUC (0 to infinity) in chronic hepatitis B virus infected patient assessed as (1-((2-amino-9H-purin-9-yl)methyl)cyclopropoxy)me at 120 mg, po administered as single dose by LC-MS analysis; format: ADME, organism-based, Plasma; parameters: dose 120 mg, time infinity, route oral; conditions: in vivo
Outline: (§2)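 CHB patients (HBsAg/HBeAg positive), six per dose cohort, given a first oral dose on day 1. Plasma sampled at baseline. Analysis by validated LC-MS/MS after protein precipitation with a stable-isotope internal standard; LLOQ 5 ng/ml for LB80331. Noncompartmental analysis gives Cmax and AUC0-∞.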

Liver [3] = assay: Cmax in CD-1 mouse liver assessed as (1-((2-amino-9H-purin-9-yl)methyl)cyclopropoxy)me at 30 mg/kg, po administered as single dose by LC-MS analysis; format: ADME, organism-based; parameters: dose 30 mg/kg, route oral; conditions: in vivo; outline: as §1
Homo sapiens [4] = assay: Cmax in chronic hepatitis B virus infected patient assessed as (1-((2-amino-9H-purin-9-yl)methyl)cyclopropoxy)me at 60 mg, po administered as single dose by LC-MS analysis; format: ADME, organism-based; parameters: dose 60 mg, route oral; conditions: in vivo; outline: as §2
Plasma [5] = assay: Cmax in CD-1 mouse plasma assessed as (1-((2-amino-9H-purin-9-yl)methyl)cyclopropoxy)me at 30 mg/kg, po administered as single dose by LC-MS analysis; format: ADME, organism-based; parameters: dose 30 mg/kg, route oral; conditions: in vivo; outline: as §1
Homo sapiens [6] = assay: Cmax in chronic hepatitis B virus infected patient assessed as (1-((2-amino-9H-purin-9-yl)methyl)cyclopropoxy)me at 120 mg, po administered as single dose by LC-MS analysis; format: ADME, organism-based; parameters: dose 120 mg, route oral; conditions: in vivo; outline: as §2
Plasma [7] = assay: Tmax in CD-1 mouse plasma assessed as (1-((2-amino-9H-purin-9-yl)methyl)cyclopropoxy)me at 30 mg/kg, po administered as single dose by LC-MS analysis; format: ADME, organism-based; parameters: dose 30 mg/kg, route oral; conditions: in vivo
Outline: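 Male CD-1 mice received 30 mg/kg orally in 100% PEG 400. Plasma and snap-frozen liver were taken from 3 mice per time point at 1, 2, 4, 6, 10, 24 and 36 h. Samples were extracted with perchloric acid and neutralized with ammonium bicarbonate. Free LB80331/LB80317 was measured directly by LC-MS/MS; total, including di- and triphosphates, was measured after calf intestinal phosphatase treatment.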

Homo sapiens [8] = assay: Tmax in chronic hepatitis B virus infected patient assessed as (1-((2-amino-9H-purin-9-yl)methyl)cyclopropoxy)me at 30 mg, po qd for 4 weeks by LC-MS analysis; format: ADME, organism-based; conditions: in vivo, 672 h
Outline: (§3)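 Daily oral LB80380 was given to CHB patients over 4 weeks. Blood was drawn on day 1 and at steady state (weeks 2–4), predose and 0.5–24 h postdose. Plasma LB80331 (LLOQ 5 ng/ml) and LB80317 (LLOQ 10 ng/ml) were measured by LC-MS/MS after protein-precipitation extraction. Tmax was taken by noncompartmental analysis.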

Homo sapiens [9] = assay: Oral clearance in chronic hepatitis B virus infected patient assessed as (1-((2-amino-9H-purin-9-yl)methyl)cyclopropoxy)me at 120 mg, po administered as single dose by LC-MS analysis; format: ADME, organism-based; conditions: in vivo
Outline: (§4)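 Oral LB80380 was given once daily for 4 weeks to CHB patients. Plasma LB80331 was quantified by validated LC-MS/MS after protein precipitation, with stable-isotope internal standard, at baseline and steady state (weeks 2–4), 0–24 h postdose. Noncompartmental CL/F was calculated as dose (adjusted for LB80380/LB80331 molecular weights) divided by AUC (AUC0-∞ single dose; AUC0-24 steady state).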

Homo sapiens [10] = assay: AUC (0 to infinity) in chronic hepatitis B virus infected patient assessed as (1-((2-amino-9H-purin-9-yl)methyl)cyclopropoxy)me at 240 mg, po administered as single dose by LC-MS analysis; format: ADME, organism-based, Plasma; parameters: dose 240 mg, route oral, time infinity; conditions: in vivo; outline: as §2
Homo sapiens [11] = assay: Tmax in fasted healthy human assessed as (1-((2-amino-9H-purin-9-yl)methyl)cyclopropoxy)me assessed as (1-((2-amino-9H-purin-9-yl)methyl)cyclopropoxy)me at 60 mg, po administered as single dose by LC-MS analysis; format: ADME, organism-based; conditions: in vivo
Outline: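 Healthy subjects received a single oral 60-mg dose after a high-fat breakfast or after an overnight fast. Plasma LB80331 was assayed by validated LC-MS/MS (LLOQ 5 ng/ml; intra- and interassay precision and accuracy <10%). Tmax was obtained by noncompartmental analysis.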

Homo sapiens [12] = assay: Oral clearance in chronic hepatitis B virus infected patient assessed as (1-((2-amino-9H-purin-9-yl)methyl)cyclopropoxy)me at 30 mg, po qd for 4 weeks by LC-MS analysis; format: ADME, organism-based; conditions: in vivo, 672 h; outline: as §4
Homo sapiens [13] = assay: Cmax in fasted healthy human assessed as (1-((2-amino-9H-purin-9-yl)methyl)cyclopropoxy)me at 60 mg, po administered as single dose by LC-MS analysis; format: ADME, organism-based; parameters: dose 60 mg, route oral; conditions: in vivo
Outline: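 Healthy subjects given a single oral dose after an overnight fast or after a high-fat breakfast. Plasma LB80331 measured by validated LC-MS/MS (LLOQ 5 ng/ml) after protein precipitation. Cmax by noncompartmental analysis.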

Liver [14] = assay: AUC (0 to infinity) in CD-1 mouse liver assessed as di- and triphosphates of (1-((2-amino-9H-purin-9-yl)methyl)cyclopropoxy)me at 30 mg/kg, po administered as single dose by LC-MS analysis; format: ADME, organism-based; parameters: time infinity, dose 30 mg/kg, route oral; conditions: in vivo; outline: as §1
Homo sapiens [15] = assay: Tmax in chronic hepatitis B virus infected patient assessed as (1-((2-amino-9H-purin-9-yl)methyl)cyclopropoxy)me at 120 mg, po qd for 4 weeks by LC-MS analysis; format: ADME, organism-based; conditions: in vivo, 672 h; outline: as §3
Homo sapiens [16] = assay: AUC (0 to infinity) in chronic hepatitis B virus infected patient assessed as (1-((2-amino-9H-purin-9-yl)methyl)cyclopropoxy)me at 60 mg, po administered as single dose by LC-MS analysis; format: ADME, organism-based, Plasma; parameters: dose 60 mg, time infinity, route oral; conditions: in vivo; outline: as §2
Homo sapiens [17] = assay: Cmax in chronic hepatitis B virus infected patient assessed as (1-((2-amino-9H-purin-9-yl)methyl)cyclopropoxy)me at 240 mg, po qd for 4 weeks by LC-MS analysis; format: ADME, organism-based; parameters: dose 240 mg, route oral; conditions: in vivo, 672 h
Outline: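 CHB patients, oral once daily for 4 weeks. Plasma sampled at steady state (weeks 2–4), predose and at 0.5, 1, 2, 3, 4, 6, 8 and 24 h postdose. LB80331 measured by validated LC-MS/MS (LLOQ 5 ng/ml) after protein precipitation with a stable-isotope internal standard. Cmax by noncompartmental analysis.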

Homo sapiens [18] = assay: Half life in chronic hepatitis B virus infected patient assessed as (1-((2-amino-9H-purin-9-yl)methyl)cyclopropoxy)me at 30 mg, po administered as single dose by LC-MS analysis; format: ADME, organism-based; conditions: in vivo
Outline: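 CHB patients given LB80380 orally once daily for 4 weeks. Plasma was sampled on day 1 and at steady state (weeks 2–4), predose and 0.5, 1, 2, 3, 4, 6, 8 and 24 h postdose. LB80331 was measured by validated LC-MS/MS (LLOQ 5 ng/ml). Terminal-phase apparent t1/2 came from noncompartmental analysis and was flagged if extrapolated AUC exceeded 20% of AUC0-24.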

Liver [19] = assay: AUC (0 to 36 hrs) in CD-1 mouse liver assessed as di- and triphosphates of (1-((2-amino-9H-purin-9-yl)methyl)cyclopropoxy)me at 30 mg/kg, po administered as single dose by LC-MS analysis; format: ADME, organism-based; parameters: time < 36 hr, dose 30 mg/kg, route oral; conditions: in vivo; outline: as §1

In the case of `Nc1ncc2ncn(CC3(OCP(=O)(O)O)CC3)c2n1` [BESIFOVIR], the AUC (Liver [1]) is reported as 102 µM·h, the AUC (Homo sapiens [2]) is reported as 4374 ng·h/mL and the Cmax (Liver [3]) is reported as 44 µM. The Cmax (Homo sapiens [4]) was 397 ng/mL, the Cmax (Plasma [5]) was 6 µM and the Cmax (Homo sapiens [6]) was 805 ng/mL. The Tmax (Plasma [7]) was 1 h, the Tmax (Homo sapiens [8]) was 2 h and the CL/F (Homo sapiens [9]) was 273 mL/min. It also gave an AUC (Homo sapiens [10]) of 6302 ng·h/mL, a Tmax (Homo sapiens [11]) of 1.5 h and a CL/F (Homo sapiens [12]) of 289 mL/min. For the same compound, the Cmax (Homo sapiens [13]) was 286 ng/mL, the AUC (Liver [14]) was 64 µM·h and the Tmax (Homo sapiens [15]) was 1 h. For the same compound, the AUC (Homo sapiens [16]) was 2344 ng·h/mL, the Cmax (Homo sapiens [17]) was 1164 ng/mL and the t1/2 (Homo sapiens [18]) was 2.5 h. The AUC (Liver [19]) was 64 µM·h.
